From the RNAGym collection of RNA variant scans (doi:10.1101/gad.245936.114)
Fewer inactive variants are shown than the library holds.

B1: tRNA (parent)
chain: CUCUCGGUAGCCAAGUUGGUUUAAGGCGCAAGACUUUAAUUUAUCACUACGAAAUCUUGAGAUCGGGCGUUCGACUCGCCCCCGGGAGAUUUUUUCCUCGAGCAA

Variants of: B1
Assay: nonsense suppression (GFP-seq) (ratio to wild type); higher = more function; SUP4oc tRNA, yeast GFP reporter sort-seq
Outline: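 Sorted GFP/RFP bins of yeast were each Illumina-sequenced with a phred ≥30 cutoff; the cells held a genome-integrated ochre-suppressor tRNA variant from a library with ~3% random mutations, a galactose-driven GFP ochre reporter, and RFP. Culture was in raffinose/galactose medium containing 80 mg/L adenine. Nonsense suppression, termed GFPSEQ, is the median GFP/RFP of the bins weighted by each variant's estimated cell share per bin, relative to the unmutated parent tRNA, for variants reaching ≥100 reads and ≥30 cells.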

Variant | nonsense suppression
G32U U55G A62C | ≤ 0.026
C1G A9C G18U U71G | ≤ 0.026
U2G A33C A60U G73C | ≤ 0.026
A13C A14U | 0.206
A60G G85C | 0.119
C12U C27U G61C | ≤ 0.026
U2C A31G | 0.0356
A14C G59C G85A | ≤ 0.026
C12U U76C | 0.818
U4G U17C | 0.45
G61U C75U G85A | 1.04
A60C | 0.489
C12U A13U | 0.626
U2G C77G | ≤ 0.026
U2C U20C | 0.0975
G28C U63C | 0.114
C56G U58C G66C U70C | ≤ 0.026
A24C C72G | 0.0618
A13C G61U A87C | ≤ 0.026
A9C C12U | 0.186
C1A A30G G85A | 0.0742

Variant | nonsense suppression
U21G A87G | 0.172
C34G G69C | ≤ 0.026
U4A A24U | 0.0458
A33G C75G | 0.216
A54C U71G | ≤ 0.026
U17A G61A | 0.83
G10U A14U | 0.19
U57C A89G | ≤ 0.026
A14G A60G | 0.0456
G10A C27U | ≤ 0.026
U20C G61A | 0.212
C29A G73A | ≤ 0.026
U20C | 0.848
U16G U17A | 1.05
A30U U55G G78C A89C | ≤ 0.026
U76A C77A | ≤ 0.026
C3A G67U | ≤ 0.026
A13U U21A U35C G84U | ≤ 0.026
U55C C83G | 0.0314
A54C C75G | 1.15
C12U U63G | 0.121

Variant | nonsense suppression
A14G G61C | 0.0278
G26C A60C | 0.027
U22C G73A C80U | 0.0265
G19A A23C G85U | ≤ 0.026
U4C A9C | 1.02
U2C U21C U57G | ≤ 0.026
U8A U55G C81G | ≤ 0.026
G59A C75A | 0.717
A60G A74G | 0.0684
U21C C81U | 1.14
C1G G25A G65A C83G | ≤ 0.026
U17C U35G G61C U76C | ≤ 0.026
U4C A87G | 1.1
A31G U57C G78A G86A | ≤ 0.026
A14U G18U A23U C27G | ≤ 0.026
G26U A31C G65C | ≤ 0.026
A14C C29U | ≤ 0.026
U4C U35A C83A | ≤ 0.026
G6A A24U | 0.0308
A54C G61A | 0.334
A9U A33G | 0.0334

Variant | nonsense suppression
U4C U57A | 0.609
C27U A54U | 0.104
C5G G7U C11G | ≤ 0.026
A9G C72A | 0.0268
A54U A89C | ≤ 0.026
G7U G19U | ≤ 0.026
A23U G32U U63G C68A U70A A74C | ≤ 0.026
U63C | 1.05
G19A C64G C68U C82A | ≤ 0.026
C1A C5U U17A U55A | ≤ 0.026
U16A G73A | 0.63
U22G A54G G73A | ≤ 0.026
G61C G65A C68U | ≤ 0.026
U2A U4G G18A | ≤ 0.026
A14C C56G C72G G86A | ≤ 0.026
G26A C77G | ≤ 0.026
C1G U55C | 0.0398
A14G A74C | ≤ 0.026
G28C A33U C82U A89U | ≤ 0.026
A33G G88C | ≤ 0.026
